Assay results published in ChEMBL document CHEMBL1132816, “Arylacetamides as peripherally restricted kappa opioid receptor agonists” (Bioorg Med Chem Lett, 2000).

How the values were obtained:
Type in all cases: functional
Rattus norvegicus [1] = test: The compound was evaluated in vivo for their ability to inhibit formalin induced flinching in rats by subcutaneous administration
How it was run: (§1)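 Rat formalin-induced flinching with subcutaneous dosing, starting at 10 or 30 mg/kg. Read-out is % inhibition of flinching at the dose given, or an A50 in mg/kg from titration.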

Rattus norvegicus [2] = test: The compound was evaluated in vivo for sedation in rats by subcutaneous administration using Rotarod assay; conditions: sc
How it was run: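 Sedation, taken as a centrally mediated side effect, scored by rotarod performance in rats after subcutaneous dosing. Read-out is the ED50 in mg/kg.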

Rattus norvegicus [3] = test: The compound was evaluated in vivo for its ability to inhibit formalin induced flinching in rats by intrapaw administration
How it was run: (§2)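 Rat formalin-induced flinching with intrapaw dosing. Read-out is % inhibition of flinching at the stated dose. Agents reaching ≥80% antagonism at 300 µg were titrated to an A50 in µg.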

Rattus norvegicus [4] = test: The compound was evaluated in vivo for antagonism of formalin induced flinching in rats at 300 (microg) by intrapaw administration; how it was run: as §2
Rattus norvegicus [5] = test: The compound was evaluated in vivo for antagonism of formalin induced financing in rats at 30 […] by subcutaneous administration; how it was run: as §1
Rattus norvegicus [6] = test: The compound was evaluated in vivo for percent decrease of sedation in rats at 3 mg/kg by subcutaneous administration using Rotarod assay
Rattus norvegicus [7] = test: The compound was evaluated in vivo for antagonism of formalin induced flinching in rats at 1000 (microg) by intrapaw administration; how it was run: as §2
Rattus norvegicus [8] = test: The compound was evaluated in vivo for antagonism of formalin induced […] in rats at 10 […] by subcutaneous administration; how it was run: as §1

CN(C(=O)Cc1ccc(Cl)c(Cl)c1[N+](=O)[O-])[C@H](CN1CCCC1)c1ccccc1
A50 (Rattus norvegicus [1]): 0.24 mg/kg | ED50 (Rattus norvegicus [2]): 0.97 mg/kg | A50 (Rattus norvegicus [3]): 5.3 µg

CN(C(=O)Cc1cccc(N)c1)[C@H](CN1CCCC1)c1ccccc1
Antagonism (Rattus norvegicus [4]): 58%

CN(C(=O)Cc1ccccc1N(S(C)(=O)=O)S(C)(=O)=O)[C@H](CN1CCCC1)c1ccccc1
Antagonism (Rattus norvegicus [5]): 21% | A50 (Rattus norvegicus [3]): 17 µg

CN(C(=O)Cc1ccc(N)cc1)[C@H](CN1CCCC1)c1ccccc1
Antagonism (Rattus norvegicus [4]): 52%

CN(C(=O)Cc1ccc(C(F)(F)F)cc1)[C@H](CN1CCCC1)c1ccccc1
A50 (Rattus norvegicus [1]): 0.009 mg/kg | ED50 (Rattus norvegicus [2]): 0.12 mg/kg | A50 (Rattus norvegicus [3]): 0.82 µg

CN(C(=O)Cc1ccc(Cl)c(Cl)c1N)[C@H](CN1CCCC1)c1ccccc1
A50 (Rattus norvegicus [3]): 7 µg

CN(C(=O)Cc1ccc(Cl)c(Cl)c1)[C@H](CN1CCCC1)c1ccccc1 [ICI-199,441]
A50 (Rattus norvegicus [1]): 0.05 mg/kg | ED50 (Rattus norvegicus [2]): 0.14 mg/kg | A50 (Rattus norvegicus [3]): 0.74 µg

CN(C(=O)Cc1cccc(C(F)(F)F)c1)[C@H](CN1CCCC1)c1ccccc1
A50 (Rattus norvegicus [1]): 0.02 mg/kg | ED50 (Rattus norvegicus [2]): 0.18 mg/kg

CN(C(=O)Cc1ccccc1C(F)(F)F)[C@H](CN1CCCC1)c1ccccc1
A50 (Rattus norvegicus [1]): 0.54 mg/kg | Decrease (Rattus norvegicus [6]): 71%

CN(C(=O)Cc1ccccc1[N+](=O)[O-])[C@H](CN1CCCC1)c1ccccc1
A50 (Rattus norvegicus [3]): 29 µg

CN(C(=O)Cc1ccccc1N)[C@H](CN1CCCC1)c1ccccc1
A50 (Rattus norvegicus [1]): 1.5 mg/kg | ED50 (Rattus norvegicus [2]): 8.9 mg/kg | A50 (Rattus norvegicus [3]): 65 µg

CN(C(=O)Cc1ccc(N(S(C)(=O)=O)S(C)(=O)=O)cc1)[C@H](CN1CCCC1)c1ccccc1
Antagonism (Rattus norvegicus [5]): 30% | Antagonism (Rattus norvegicus [7]): 95%

CN(C(=O)Cc1cccc([N+](=O)[O-])c1)[C@H](CN1CCCC1)c1ccccc1
Antagonism (Rattus norvegicus [4]): 95%

CN(C(=O)Cc1ccc(Cl)c(Cl)c1N(S(C)(=O)=O)S(C)(=O)=O)[C@H](CN1CCCC1)c1ccccc1
A50 (Rattus norvegicus [3]): 28 µg

CN(C(=O)Cc1cccc(N(S(C)(=O)=O)S(C)(=O)=O)c1)[C@H](CN1CCCC1)c1ccccc1
Antagonism (Rattus norvegicus [4]): 91% | Antagonism (Rattus norvegicus [8]): 15%
